Shown are actives, neighbours in structure and some others; about 6.8% of the full set was active somewhere.
HSF1 activator – increases HSF-1 driven luciferase reporter signal; AID 504408; activation, % at 9 µM; actives 1.7% (n = 300,000); NIH3T3-HGL HSF-1 luciferase reporter, MG132, 8 h; 100% = twice DMSO control signal;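 active means mean replicate activation of at least 50% with a set share of replicates each reaching 50%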;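 further: 0% = median of the neutral control wells and 100% = twice that signal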
HCV core dimer – blocks dimerization of HCV core protein; TR-FRET GST/Flag-core106 dimerization, 1536-well; inhibition, % at 5 µM; actives 0.33% (n = 300,000);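 active means inhibition above the mean of all tested compounds plus 3 SD, set per screening campaign, cut at about 45% in these data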
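Assay system: GST-tagged and Flag-tagged HCV core protein residues 1-106 / Times: compound-protein-antibody incubation 4 h at 22.5 °C / Signal: time-resolved FRET, ex 340 nm, em 617 and 671 nm / Evaluation: % inhibition based on acceptor/donor emission ratio / Benchmarks: wells lacking GST-core106 and wells with excess unlabelled core106 / Repeats: singlicate, one well per compound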
AI-2 QS modul – modulators of Vibrio harveyi AI-2 quorum sensing system; activity change, % at 7.5 µM; AID 2094; actives 0.4% (n = 300,000); Vibrio harveyi JMH597 AI-2 luminescence/OD600 ratio, 9 h; hits give low values; strain lacks LuxN and CqsS sensors; 0 = neutral-control median; in the data active means activity change below about -75%, passing the limit was not always enough;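 further: luminescence divided by OD600 gain over 9 h not by final OD600 alone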
PHOSPHO1 block – blocks human PHOSPHO1 phosphatase activity | AID 1565 | recombinant PHOSPHO1, absorbance phosphatase assay | inhibition, % at 13.3 µM | actives 1.1% (n = 290,000); in the data active means inhibition above about 60%
Target sequence (Q8TCT1 whole entry, looked up): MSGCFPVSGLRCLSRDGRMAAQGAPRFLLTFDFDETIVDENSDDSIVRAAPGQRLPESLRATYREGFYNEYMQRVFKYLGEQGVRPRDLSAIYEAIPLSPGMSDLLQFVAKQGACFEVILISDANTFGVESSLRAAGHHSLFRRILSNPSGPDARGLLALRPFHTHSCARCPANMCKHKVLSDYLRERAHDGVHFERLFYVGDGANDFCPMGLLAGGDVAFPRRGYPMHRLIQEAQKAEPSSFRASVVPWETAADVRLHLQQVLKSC
ALR inh – human ALR oxidase inhibition via reduced H2O2; purified ALR, DTT oxidation, H2O2 HRP-luminol luminescence; inhibition, % (test concentration not listed); actives 3.8% (n = 290,000); AID 485317;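 active means mean replicate inhibition above about 79%, with every replicate also reaching it, limit read from the data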
Target sequence (P55789 whole entry, looked up): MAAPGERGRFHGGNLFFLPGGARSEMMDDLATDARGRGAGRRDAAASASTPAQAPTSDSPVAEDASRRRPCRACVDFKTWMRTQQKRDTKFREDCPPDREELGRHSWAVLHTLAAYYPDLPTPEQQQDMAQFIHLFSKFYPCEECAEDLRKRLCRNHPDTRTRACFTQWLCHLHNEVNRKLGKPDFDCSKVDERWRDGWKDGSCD
HSF1 inh – HSF1 inhibition | AID 2098 | activity change, negative = inhibition, % at 7.5 µM (by protocol) | NIH3T3-HGL HSE-luciferase, MG132-induced, luminescence 8 h; hits give low values | actives 0.77% (n = 300,000);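 active means more than half of replicate wells show activity change below -50%, luminescence cut by over half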;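 further: luciferase reports HSF-1 transcriptional activity via heat shock element; 0% = median of DMSO wells and -100% = zero luminescence signal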
The depositor's hits bear a star; · = no result shown.

SMILES	HSF1 activator	HCV core dimer	AI-2 QS modul	PHOSPHO1 block	ALR inh	HSF1 inh
Cc1cccc(N2CCN(C(=O)/C=C/c3cccs3)CC2C)c1 (configuration not stated)	22.0	5.8	12.0	-22.7	72.4	17.3
COc1ccc(-n2c(O)c(/C=N/NS(=O)(=O)c3cccc([N+](=O)[O-])c3)c3ccccc3c2=O)cc1OC	4.4	-5.1	4.3	25.6	88.7*	6.9
N#CC1=C(N)Oc2c(O)cc3ccccc3c2C1c1ccsc1 (configuration not stated)	71.4*	17.9	-15.6	6.6	44.2	42.4
C=CCn1c(C)cc(C2=NNC(=Nc3ccc(C)cc3)SC2)c1C	-3.5	43.0	25.2	4.0	9.3	-0.8
CC(C)CCNC(=O)C(=O)Nc1ccccc1	27.2	-3.6	20.1	-28.8	-9.9	-3.7
COc1ccc(-c2cnc(N)nc2-c2ccc(OCc3ccccc3)cc2O)cc1	8.8	4.7	6.2	34.2	-26.1	-0.7
Cc1ccc(NC(=O)CCNC(=O)c2ccc(Cl)cc2)cc1C	2.8	2.3	14.7	36.9	2.3	5.0
S=c1[nH]nc(COc2ccccc2)n1/N=C/c1ccc(Br)s1	0.6	-2.7	31.2	39.3	95.1*	0.0
Cc1ccc(S(=O)(=O)Nc2c(C(=O)O)[nH]c3ccccc23)c(C)c1	7.5	6.2	5.9	-1.1	98.4*	-1.4
O=C(c1cc(Cl)ccc1F)N1CCCC(Nc2ccc3c(c2)OCCO3)C1 (configuration not stated)	37.5	-3.2	17.4	32.6	97.1*	-1.6
O=C(O)CN1C(=O)/C(=C\c2cc(Br)ccc2OCc2ccc([N+](=O)[O-])cc2)SC1=S	37.6	26.2	9.4	·	82.7*	15.1
O=C1CS/C(=N/N=C2C3CC4CC(C3)CC2C4)N1	-18.9	1.8	14.0	-21.4	-1.2	-5.8
COc1cc(C=O)ccc1OCCCCOc1ccccc1[N+](=O)[O-]	-15.3	5.8	0.9	0.1	96.4*	5.4
Cc1[nH]c2ccccc2c1/C=N/NC(=O)CNC(=O)c1ccco1	1.9	-1.7	0.8	15.7	95.0*	-2.8
CCn1c(N)c(C(=O)Nc2ccccc2C(=O)OC)sc1=S	16.0	0.2	-11.4	52.6	8.8	-0.2
CC(C)Cc1cc(C(=O)N2CCCC(CO)(Cc3ccc(F)cc3F)C2)n[nH]1 (configuration not stated)	-1.3	-4.6	22.8	22.2	-33.7	0.2
COc1ccc(C2=NOC(C)(c3nnc(-c4ccc(F)cc4)o3)C2)cc1 (configuration not stated)	-10.7	-11.5	3.1	17.7	-3.1	-2.5
COc1cc(CNc2ccc3[nH]c(=O)[nH]c3c2)ccc1OCc1c(F)cccc1Cl	-6.6	·	-0.5	38.1	60.9	1.0
Cc1ccc(C)c(/C=C(\C(=O)O)c2ccc(S(=O)(=O)N3CCCCC3)s2)c1	-15.4	57.1*	37.7	0.3	20.5	-10.3
S=c1[nH]nc(-c2ccc3ccccc3n2)n1-c1ccc2c(c1)OCCO2	-1.0	1.8	37.1	-0.3	89.5*	-0.9
CCOC(=O)c1c(NC(C)=O)sc2c(OC)cccc12	5.4	5.1	1.6	32.5	·	1.5
CCC(C)NC(=O)c1ccc2c(SCC(=O)O)c3c(nc2c1)CCCC3 (configuration not stated)	12.1	7.5	14.4	-0.2	97.4*	4.4
Cc1cc(NC(=O)CCC(=O)N(c2ccccc2C)C(C(=O)NC2CCCC2)c2ccccc2)no1 (configuration not stated)	8.0	0.8	11.9	15.1	·	-0.6
O=C(O)c1cc(N2C(=O)CCC2=O)ccc1Cl	6.7	-5.5	0.2	·	-2.5	-9.8
CCOc1cc(-c2c(C#N)c(N)nc3c2CCc2ccccc2-3)ccc1O	34.5	3.0	-8.0	-11.7	33.5	15.2
SMILES	HSF1 activator	HCV core dimer	AI-2 QS modul	PHOSPHO1 block	ALR inh	HSF1 inh
O=C(CSc1cccc[n+]1[O-])c1cccs1	13.7	-2.3	12.1	27.1	2.6	-3.1
CCCCc1nc2sc3c(SCC(=O)NCc4ccco4)ncnc3c2c2c1CCC2	12.4	104.5*	3.5	28.7	9.2	6.8
O=C(O)CCN1C(=O)c2ccc(NC(=O)Cc3ccc(Cl)cc3)cc2C1=O	-6.7	-7.8	5.1	9.3	-8.0	-10.2
Cc1cccc2cc(COC(=O)c3cccnc3)c(=O)[nH]c12	-12.0	-6.3	31.4	78.4*	-1.2	-0.2
CC(=O)N1CCN(c2ccc(N)cc2)CC1	·	·	·	·	98.5*	·
COc1cc2ccccc2cc1C(=O)N/N=C/c1ccc2c(c1)OCO2	18.4	·	0.5	61.0*	-0.5	-7.3
Cc1nc(NCCc2ccc(F)cc2)c(C#N)c(C)c1[N+](=O)[O-]	51.5*	-4.4	4.1	1.1	-3.7	20.4
CC(=O)c1cccc(NC(=O)COc2cc(C)on2)c1	·	·	·	·	-1.0	·
Cc1ccc(O)c(NC(=O)CCCC(=O)O)c1	-0.4	-0.7	8.7	5.6	82.2*	4.5
COC(=O)c1ccc(NC(=O)CSc2ccc(-c3ccccn3)nn2)cc1	-0.8	-4.9	5.8	24.0	-5.3	6.7
CCOc1ccc(/C(O)=C/C(=O)C(=O)Nc2ccc(S(=O)(=O)NC(C)=O)cc2)cc1	-1.7	0.0	20.0	11.3	98.0*	0.9
Cc1ccccc1C(=O)O/N=C1\CCS(=O)(=O)c2sccc21	73.6*	1.3	4.4	24.6	-12.8	46.5
Cc1cccc(NC(=S)/N=C(\N)Nc2nc(C)c3cc(C)ccc3n2)c1	3.8	18.1	11.9	-21.4	·	-4.5
CCOC(=O)c1c(S(=O)(=O)NCC(=O)Nc2ccc(F)cc2F)c(C)n(C)c1C	27.0	-7.1	5.2	57.9	-3.5	4.7
O=C(N/N=C/c1ccc2c(c1)OCO2)C(O)c1ccccc1 (configuration not stated)	-5.4	-0.8	12.3	1.4	20.2	-4.1
Fc1cccc(-c2nnn3c2nc(Cl)c2ccccc23)c1	453.9*	·	13.4	-20.0	·	356.1
O=C(O)c1ccc(NC(=S)NC(=O)c2ccc3ccccc3c2)cc1	27.0	-1.4	12.0	-12.6	-10.6	15.9
OCCNC(=S)Nc1cccc(Cl)c1Cl	-5.8	-2.7	20.5	-5.9	-11.4	-6.5
COc1ccc([C@H]2/C=C\CN(Cc3ccc(N(C)C)cc3)[C@@H](C)C(=O)N2Cc2ccc(F)cc2)cc1	·	-8.4	57.2	·	98.2*	3.0
CC(=O)C1=C(O)C(=O)N(c2ccc(O)cc2)C1c1ccc([N+](=O)[O-])cc1 (configuration not stated)	8.6	2.6	11.7	23.9	81.8*	-6.3
COc1ccccc1CNC(=O)CSc1ccc(-c2cccc([N+](=O)[O-])c2)nn1	-4.0	1.8	2.3	-17.0	83.9*	-1.7
